Assay results as given in ChEMBL document CHEMBL1142065, “In vitro and in vivo activities of a new cephalosporin, FR264205, against Pseudomonas aeruginosa” (2007).
Activity calls are given as the source filed them.

Assays:
Pseudomonas aeruginosa [1] = test: Antibacterial activity against Pseudomonas aeruginosa PAO4222; format: functional
Outline: (§1)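 Agar dilution MIC per NCCLS (CLSI) M7-A7 on Mueller-Hinton agar with twofold serial drug dilutions. Inoculum 10^4 CFU per spot, aerobic incubation 18 to 20 h at 35°C. MIC is the lowest concentration preventing visible growth.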

Pseudomonas aeruginosa [2] = test: Antibacterial activity against Pseudomonas aeruginosa PAO1; format: functional; outline: as §1
Escherichia coli [3] = test: Antibacterial activity against Escherichia coli C600 expressing ESBL TEM5; format: functional
Outline: (§2)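 MIC by agar dilution (CLSI M7-A7) on Mueller-Hinton agar with twofold serial drug dilutions; 10^4 CFU spotted per spot; aerobic incubation 18 to 20 h at 35°C; MIC read as lowest concentration preventing visible growth.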

Escherichia coli [4] = test: Antibacterial activity against Escherichia coli C600 expressing ESBL TEM7; format: functional; outline: as §2
Pseudomonas aeruginosa [5] = test: Antibacterial activity against Pseudomonas aeruginosa PAO1 after 5 serial passages; format: functional
Outline: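 PAO1 passaged daily for five consecutive days in fresh Mueller-Hinton broth with twofold drug dilution series. Each next inoculum came from the tube at one-fourth the MIC. MIC change was followed across passages.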

Escherichia coli [6] = test: Antibacterial activity against Escherichia coli C600 expressing ESBL SHV3; format: functional; outline: as §2
Escherichia coli [7] = test: Antibacterial activity against Escherichia coli C600 expressing ESBL TEM6; format: functional; outline: as §2
Escherichia coli [8] = test: Antibacterial activity against Escherichia coli C600 expressing ESBL SHV4; format: functional; outline: as §2
Escherichia coli [9] = test: Antibacterial activity against Escherichia coli C600; format: functional; outline: as §2
Escherichia coli [10] = test: Antibacterial activity against Escherichia coli C600 expressing OXA1; format: functional; outline: as §2
Pseudomonas aeruginosa [11] = test: Efficacy against Pseudomonas aeruginosa 93 pulmonary infection in mouse assessed as reduction in bacterial counts at 10 mg/kg, sc; format: functional, organism-based; parameters: dose 10 mg/kg
Outline: (§3)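 Male ICR mice (4 weeks), made neutropenic with cyclophosphamide 200 mg/kg ip 4 days before infection. Under pentobarbital anesthesia (50 mg/kg iv) they were challenged intranasally with 3.30 log10 CFU of strain 93, grown on tryptic soy agar 35°C 20 h and suspended in saline. Dosed sc twice daily for 3 days from 3 h post-infection. Lung viable counts taken the day after last dose; 6 mice/dose.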

Escherichia coli [12] = test: Antibacterial activity against Escherichia coli C600 expressing ESBL TEM8; format: functional; outline: as §2
Pseudomonas aeruginosa [13] = test: Antibacterial activity against Pseudomonas aeruginosa KG4001 producing MexEF-OprN efflux pump; format: functional; outline: as §1
Escherichia coli [14] = test: Antibacterial activity against Escherichia coli C600 expressing ESBL SHV2; format: functional; outline: as §2
Pseudomonas aeruginosa [15] = test: Antibacterial activity against Pseudomonas aeruginosa 93; format: functional; outline: as §2
Escherichia coli [16] = test: Antibacterial activity against Escherichia coli C600 expressing ESBL OXA2; format: functional; outline: as §2
Pseudomonas aeruginosa [17] = test: Efficacy against Pseudomonas aeruginosa 93 assessed as reduction in bacterial counts in mouse urinary tract infection model at 2 mg/kg; format: functional, organism-based; parameters: dose 2 mg/kg; details: Urine
Outline: (§4)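 Female ICR mice (4 weeks) were denied water 1 day. Under pentobarbital anesthesia they received 4.32 log10 CFU of strain 93 via the […], which was then clamped 5 h. Dosed sc at 5 h post-challenge plus twice daily for 2 days. Bilateral kidney viable counts taken the day after last treatment; 6 mice/dose.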

Pseudomonas aeruginosa [18] = test: Antibacterial activity against Pseudomonas aeruginosa KG2212 producing MexAB-OprM efflux pump; format: functional; outline: as §1
Escherichia coli [19] = test: Antibacterial activity against Escherichia coli C600 expressing ESBL CTX-M3; format: functional; outline: as §2
Pseudomonas aeruginosa [20] = test: Antibacterial activity against Pseudomonas aeruginosa PAO4069 expressing inducible AmpC; format: functional; outline: as §1
Pseudomonas aeruginosa [21] = test: Antibacterial activity against ciprofloxacin-resistant Pseudomonas aeruginosa; format: functional; outline: as §1
Pseudomonas aeruginosa [22] = test: Antibacterial activity against Pseudomonas aeruginosa PAO1456 expressing constitutive AmpC; format: functional; outline: as §1
Escherichia coli [23] = test: Antibacterial activity against Escherichia coli C600 expressing ESBL TEM4; format: functional; outline: as §2
Pseudomonas aeruginosa [24] = test: Antibacterial activity against Pseudomonas aeruginosa FP1380 expressing constitutive AmpC; format: functional; outline: as §2
Pseudomonas aeruginosa [25] = test: Efficacy against Pseudomonas aeruginosa 93 assessed as reduction in bacterial counts in mouse burn wound infection model at 50 mg/kg, relative to control; format: functional, organism-based; parameters: dose 50 mg/kg
Outline: (§5)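 Male ICR mice (4 weeks), anesthetized with pentobarbital, received an ethanol flame burn on the shaved back (0.1 ml flaming ethanol applied twice). The wound was inoculated with 4.60 log10 CFU of strain 93. Dosed iv twice daily for 3 days from 3 h post-infection. Lesion viable counts (CFU/g) taken the day after last dose versus untreated controls; 6 mice/dose.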

Pseudomonas aeruginosa [26] = test: Efficacy against Pseudomonas aeruginosa 93 assessed as reduction in bacterial counts in mouse burn wound infection model at 10 mg/kg; format: functional, organism-based; parameters: dose 10 mg/kg; outline: as §5
Pseudomonas aeruginosa [27] = test: Antibacterial activity against Pseudomonas aeruginosa; format: functional; outline: as §1
Escherichia coli [28] = test: Antibacterial activity against Escherichia coli C600 expressing ESBL TEM9; format: functional; outline: as §2
Escherichia coli [29] = test: Antibacterial activity against Escherichia coli C600 expressing ESBL TEM3; format: functional; outline: as §2
Escherichia coli [30] = test: Antibacterial activity against Escherichia coli C600 expressing TEM2; format: functional; outline: as §2
Pseudomonas aeruginosa [31] = test: Efficacy against Pseudomonas aeruginosa 93 pulmonary infection in mouse assessed as reduction in bacterial counts at 2 mg/kg, sc; format: functional, organism-based; parameters: dose 2 mg/kg; outline: as §3
Escherichia coli [32] = test: Antibacterial activity against Escherichia coli C600 expressing SHV1; format: functional; outline: as §2
Pseudomonas aeruginosa [33] = test: Antibacterial activity against ceftazidime-resistant Pseudomonas aeruginosa; format: functional; outline: as §1
Escherichia coli [34] = test: Antibacterial activity against Escherichia coli C600 expressing TEM1; format: functional; outline: as §2
Pseudomonas aeruginosa [35] = test: Efficacy against Pseudomonas aeruginosa 93 assessed as reduction in bacterial counts in mouse urinary tract infection model at 0.5 mg/kg; format: functional, organism-based; parameters: dose 0.5 mg/kg; details: Urine; outline: as §4
Escherichia coli [36] = test: Antibacterial activity against Escherichia coli C600 expressing ESBL CTX-M18; format: functional; outline: as §2
Pseudomonas aeruginosa [37] = test: Antibacterial activity against Pseudomonas aeruginosa KG4545 producing MexXY efflux pump; format: functional; outline: as §1
Pseudomonas aeruginosa [38] = test: Antibacterial activity against Pseudomonas aeruginosa KG3056 producing MexCD-OprJ efflux pump; format: functional; outline: as §1
Pseudomonas aeruginosa [39] = test: Antibacterial activity against Pseudomonas aeruginosa 22029 expressing metallo beta lactamase; format: functional; outline: as §1
Pseudomonas aeruginosa [40] = test: Antibacterial activity against imipenem-resistant Pseudomonas aeruginosa; format: functional; outline: as §1

Cn1c(N)c(NC(=O)NCCN)c[n+]1CC1=C(C(=O)O)N2C(=O)[C@@H](NC(=O)/C(=N\OC(C)(C)C(=O)[O-])c3nsc(N)n3)[C@H]2SC1 [CEFTOLOZANE]
> 128 µg/mL: MIC (Pseudomonas aeruginosa [39])
4 µg/mL: MIC (Escherichia coli [16]) | MIC (Pseudomonas aeruginosa [24]) | MIC90 (Pseudomonas aeruginosa [33])
0.25 µg/mL: MIC (Escherichia coli [9]) | MIC (Pseudomonas aeruginosa [15]) | MIC (Escherichia coli [34]) | MIC (Pseudomonas aeruginosa [38])
16 µg/mL: MIC (Escherichia coli [8]) | MIC (Escherichia coli [12]) | MIC (Escherichia coli [19]) | MIC (Escherichia coli [36])
32 µg/mL: MIC (Escherichia coli [3]) | MIC (Escherichia coli [4]) | MIC (Escherichia coli [6]) | MIC (Escherichia coli [7]) | MIC (Escherichia coli [14]) | MIC (Escherichia coli [28])
active: Activity (Pseudomonas aeruginosa [11]) | Activity (Pseudomonas aeruginosa [17]) | Activity (Pseudomonas aeruginosa [25]) | Activity (Pseudomonas aeruginosa [26]) | Activity (Pseudomonas aeruginosa [31]) | Activity (Pseudomonas aeruginosa [35])
2 µg/mL: MIC (Pseudomonas aeruginosa [5]) | MIC90 (Pseudomonas aeruginosa [21]) | MIC (Escherichia coli [23]) | MIC50 (Pseudomonas aeruginosa [33])
1 µg/mL: MIC50 (Pseudomonas aeruginosa [21]) | MIC (Pseudomonas aeruginosa [22]) | MIC90 (Pseudomonas aeruginosa [27]) | MIC (Escherichia coli [29]) | MIC90 (Pseudomonas aeruginosa [40])
0.5 µg/mL: MIC (Pseudomonas aeruginosa [1]) | MIC (Pseudomonas aeruginosa [2]) | MIC (Escherichia coli [10]) | MIC (Pseudomonas aeruginosa [13]) | MIC (Pseudomonas aeruginosa [18]) | MIC (Pseudomonas aeruginosa [20]) | MIC50 (Pseudomonas aeruginosa [27]) | MIC (Escherichia coli [30]) | MIC (Escherichia coli [32]) | MIC (Pseudomonas aeruginosa [37]) | MIC (Pseudomonas aeruginosa [40]) | MIC50 (Pseudomonas aeruginosa [40])
